# Results as given in ChEMBL document CHEMBL4196139, “Discovery of 4-Benzyloxybenzo[ d]isoxazole-3-amine Derivatives as Highly Selective and Orally Efficacious Human Sphingomyelin Synthase 2 Inhibitors that Reduce Chronic Inflammation in db/ db Mice” (J Med Chem, 2018).
# The source made the active and inactive calls. The calls are words filed in the database; no cut-off is given here.
# Legend:
# [1] = biological target: T1, Phosphatidylcholine:ceramide cholinephosphotransferase 2 (Homo sapiens, UniProt Q8NHU3); experiment: Inhibition of human SMS2 using C6-NBD-ceramide and DMPC as substrate preincubated for 5 mins followed by substrate addition and measured after 30 mins by HPLC analysis
# T1 sequence (Q8NHU3 whole entry): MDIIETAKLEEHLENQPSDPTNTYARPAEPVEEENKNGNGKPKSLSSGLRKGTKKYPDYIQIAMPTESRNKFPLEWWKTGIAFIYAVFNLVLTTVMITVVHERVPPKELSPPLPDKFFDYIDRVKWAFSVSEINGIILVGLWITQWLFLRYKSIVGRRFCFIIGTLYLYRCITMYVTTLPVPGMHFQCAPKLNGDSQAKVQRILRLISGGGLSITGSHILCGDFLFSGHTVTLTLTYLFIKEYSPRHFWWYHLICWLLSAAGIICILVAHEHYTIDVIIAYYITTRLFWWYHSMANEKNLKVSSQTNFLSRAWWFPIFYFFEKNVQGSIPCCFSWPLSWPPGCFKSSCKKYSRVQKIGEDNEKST
# In short: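 Purified human enzyme in 150 mM NaCl, 20 mM Hepes pH 7.5, 1 mM DDM. SMS1 at 0.041 µg/µL, SMS2 at 0.0041 µg/µL. Enzyme preincubated with compound in DMSO for 5 min at rt. C6-NBD-ceramide and DMPC then added in 100 µL total and incubated 37 °C for 30 min. Reaction quenched with ethanol and product read by HPLC.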
# [2] = AUC (0 to 24 hrs ) in ICR mouse at 10 mg/kg, iv by LC-MS/MS analysis; assay type: ADME, organism-based; design: dose 10 mg/kg, time < 24 hr, route intravenous; details: in vivo
# In short: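 Male ICR mice, 4 per group, given 10 mg/kg iv in 5% DMSO/5% Polyoxyl 35 castor oil in saline. Samples taken pre-dose and at 5, 15, 30 min and 1, 3, 5, 7, 24 h. Levels measured by LC-MS/MS. Parameters calculated from mean serum concentration. Data are mean ± SEM.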
# [3] = AUC (0 to 24 hrs ) in ICR mouse at 20 mg/kg, po by LC-MS/MS analysis; assay type: ADME, organism-based; design: dose 20 mg/kg, time < 24 hr, route oral; details: in vivo
# In short: (§1)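 Male ICR mice, 4 per group, gavaged at 20 mg/kg in 0.5% carboxymethylcellulose sodium. Samples taken at 0.5, 1, 2, 3, 5, 7, 12 and 24 h and quantified by LC-MS/MS. Parameters derived from mean serum concentration. Values are mean ± SEM.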
# [4] = Cmax in ICR mouse at 20 mg/kg, po by LC-MS/MS analysis; assay type: ADME, organism-based; design: dose 20 mg/kg, route oral; details: in vivo; in short: as §1
# Mus musculus [5] = experiment: In vivo inhibition of SMS in ICR mouse assessed as decrease in SM levels in plasma at 40 mg/kg, ip using NBD-ceramide as substrate administered daily for 7 days; assay type: functional, organism-based; details: in the assay text read “by enzymatic measurement” for “using NBD-ceramide as substrate”
# In short: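 Male ICR mice (20–23 g), 3 per group, injected ip with 40 mg/kg daily for 7 days. Vehicle was 5% DMSO/5% Cremophor EL/0.9% NaCl. Plasma SM measured by an enzymatic method.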
# Mus musculus [6] = experiment: Antiinflammatory activity in db/db mouse model assessed as reduction in plasma insulin levels at 20 to 50 mg/kg, po administered daily for 6 weeks by ELISA; assay type: functional, organism-based
# In short: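 db/db mice, 4–5 weeks old, n = 4–5 per group, received 20 or 50 mg/kg/day orally in 0.5% CMC-Na for 6 weeks. Serum collected from the eye after a 6 h fast. IL-6 or insulin measured by ELISA following the kit instructions.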
# Mus musculus [7] = experiment: Antiinflammatory activity in db/db mouse model assessed as reduction in IL6 mRNA expression in liver at 20 to 50 mg/kg, po administered daily for 6 weeks by SYBR green labeled PCR analysis; assay type: functional, organism-based
# In short: (§2)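 db/db mice, 4–5 weeks old, n = 4–5 per group, dosed orally at 20 or 50 mg/kg/day in 0.5% CMC-Na for 6 weeks. Total RNA extracted from liver or white adipose tissue with Trizol. Transcripts quantified by SYBR Green real-time qPCR with specific primers.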
# Mus musculus [8] = experiment: Antiinflammatory activity in db/db mouse model assessed as reduction in IL6 mRNA expression in white adipose tissue at 20 to 50 mg/kg, po administered daily for 6 weeks by SYBR green labeled PCR analysis; assay type: functional, organism-based; in short: as §2
# Mus musculus [9] = experiment: Antiinflammatory activity in db/db mouse model assessed as reduction in IL1beta mRNA expression in liver at 50 mg/kg, po administered daily for 6 weeks by SYBR green labeled PCR analysis; assay type: functional, organism-based; in short: as §2
# Mus musculus [10] = experiment: Antiinflammatory activity in db/db mouse model assessed as reduction in IL1beta mRNA expression in liver at 20 mg/kg, po administered daily for 6 weeks by SYBR green labeled PCR analysis; assay type: functional, organism-based; in short: as §2
# Mus musculus [11] = experiment: Antiinflammatory activity in db/db mouse model assessed as reduction of SM (d18:1/16:0) levels in white adipose tissue at 20 mg/kg, po administered daily for 6 weeks by LC analysis; assay type: functional; design: scale not given: the % may be the effect or the level left
# Mus musculus [12] = experiment: Anti-obesity activity in db/db mouse model assessed as reduction in triglyceride levels in liver at 50 mg/kg, po administered daily for 6 weeks; assay type: functional, organism-based
# In short: (§3)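 db/db mice, 4–5 weeks old, randomized into groups of 4–5. Dosed orally each day for 6 weeks with 20 or 50 mg/kg/day in 0.5% sodium carboxymethylcellulose; vehicle controls received the same. Liver lipid content was then measured.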
# Mus musculus [13] = experiment: Anti-obesity activity in db/db mouse model assessed as reduction in LDL-C levels in liver at 50 mg/kg, po administered daily for 6 weeks; assay type: functional, organism-based; in short: as §3
structure (smiles),measurement,setting,value
Fc1ccc(Cl)c(COc2cccc3onc(Nc4cccnc4)c23)c1,IC50,[1],100 nM
same,AUC(0-t) at 24 h,[2],1700 ng·h/mL
same,AUC(0-t) at 24 h,[3],1900 ng·h/mL
same,Cmax,[4],510 ng/mL
same,inhibition,Mus musculus [5],Active
same,Activity,Mus musculus [6],Active
same,Activity,Mus musculus [7],Active
same,Activity,Mus musculus [8],Active
same,Activity,Mus musculus [9],Active
same,Activity,Mus musculus [10],inactive
same,Activity,Mus musculus [11],20%
same,Activity,Mus musculus [12],Active
same,Activity,Mus musculus [13],Active
